APJ antag: blocks the human apelin receptor APJ. P35414. inhibition, % at 20 µM. AID 2521. hit rate 0.32% among 330,000. CHO-K1 APJ beta-arrestin complementation, luminescence;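 active = inhibition above about 40% at 20 µM, limit read from the data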;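 also: cells challenged with 10 nM apelin-13 agonist together with compound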
iPSC survival up: increases survival of single human iPS cells; hiPSC single-cell survival, ATPlite luminescence; 100% = ROCK inhibitor wells, 0% = DMSO; survival enhancement, % at 20 µM; hit rate 0.044% among 360,000; AID 602274; in the data active = survival enhancement above about 18%;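 also: cells exposed to compounds for 16 hours before the ATP read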
APJ agonist: APJ receptor agonism; hit rate 0.11% among 330,000; CHO-K1 APJ PathHunter beta-arrestin, luminescence; 0% DMSO wells, 100% apelin; P35414; activation, % at 20 µM;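 active = activation more than six SD over the plate average, tested at 20 µM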
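Material: engineered CHO-K1 APJ arrestin reporter cells; amount: 1000 CHO-K1 reporter cells seeded per well; incubation: compound stimulation 90 min at 25 °C, detection 60 min; signal: luminescent beta-gal fragment complementation, chemiluminescent substrate; read-out basis: APJ agonist activity; controls: DMSO-only wells as negative, 10 nM Apelin-13 as positive control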
CCR6 antag: antagonists of human CCR6 receptor | CHO-K1 CCR6 PathHunter beta-arrestin, luminescence, CCL20-stimulated | inhibition, % at 20 µM | hit rate 0.49% among 340,000;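 active = compounds whose inhibition of the agonist-driven luminescence signal at 20 µM reaches about 50%, limit read from the data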;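 also: cells stimulated with CCL20 at 14 nM final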
Target sequence (P51684 whole entry, looked up): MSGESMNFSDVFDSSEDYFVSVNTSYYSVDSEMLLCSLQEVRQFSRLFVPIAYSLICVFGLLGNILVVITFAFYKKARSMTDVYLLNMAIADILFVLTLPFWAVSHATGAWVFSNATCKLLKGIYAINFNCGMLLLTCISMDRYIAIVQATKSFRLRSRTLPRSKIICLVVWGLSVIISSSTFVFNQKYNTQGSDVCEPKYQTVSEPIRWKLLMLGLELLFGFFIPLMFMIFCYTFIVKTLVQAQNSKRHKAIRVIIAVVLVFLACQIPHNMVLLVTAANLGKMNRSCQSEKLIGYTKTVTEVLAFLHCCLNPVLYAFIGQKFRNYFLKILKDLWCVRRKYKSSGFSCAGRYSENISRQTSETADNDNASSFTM
DAGLB inhibitor: diacylglycerol lipase beta (human) inhibition | inhibition, % at 5.17 µM | AID 504411 | HEK293T DAGLB membrane lysate, EnzChek fluorogenic substrate | hit rate 0.059% among 340,000; in the data active = inhibition above about 34%
CXCR6 inh: blocks human CXCR6 beta-arrestin recruitment | O00574 | CHO-K1 PathHunter CXCR6 beta-arrestin, luminescence | inhibition, % at 20 µM | hit rate 0.36% among 360,000 | AID 602244; in the data active = inhibition above about 34%, passing the limit was not always enough;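 also: antagonist mode with CXCL16 agonist at 10 nM final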
Of the large screens only hits and unclear results are named; the others gave an inactive call. The list is not random: actives were taken first. Their share in the collection is about 0.86%.

COc1cccc(NC(=S)NC(=O)c2cncc(Br)c2)c1	none
COc1ccc2c(c1)c1ccc3c(c1n2C)C(=O)C=CC3=O	APJ antag 44, iPSC survival up 28, CCR6 antag 106, CXCR6 inh 79
Cc1ccccc1OCCCN1C(=O)C(=O)c2cccc(C)c21	APJ antag 48, CCR6 antag 58
O=C(/C=C/c1ccc(O)c(O)c1)c1ccc(S(=O)(=O)N2CCCCCC2)cc1	APJ antag 42, CCR6 antag 63
O=C1NC[C@@H](c2ccccc2)OC(=O)[C@@H](Cc2ccc(F)cc2)CC/C=C/C[C@@H]1CC(=O)N(CCO)Cc1ccccc1	CXCR6 inh 56 (no result: APJ antag, APJ agonist)
Oc1ccc(N=Nc2ccc3c(c2)OCO3)c2ccccc12	APJ antag 58 (no result: iPSC survival up, CCR6 antag, DAGLB inhibitor, CXCR6 inh)
O=C1c2sc3nc4ccccc4n3c2C(=O)N1c1ccccc1Cl	CXCR6 inh 38.4
CCCc1nc(SCC(=O)Nc2nc3c(s2)CCCC3)c2ccccc2n1	iPSC survival up 22
CCN(CC)CCCNc1oc(-c2ccccc2[N+](=O)[O-])nc1C#N	none
O=C1/C(=C/c2ccccc2)CN(C(=O)CCN2CCOCC2)C/C1=C\c1ccccc1	CCR6 antag 53 (no result: APJ antag, APJ agonist)
CCOC(=O)C1(CC)Oc2ccccc2C(c2ccc(OC)cc2)=C1C(=O)OC (stereo not drawn)	CXCR6 inh 48.0 (no result: APJ antag, APJ agonist)
COc1ccc(NC(=S)NNC(=O)Cn2nc([N+](=O)[O-])cc2C)cc1	none
CN1CCN(c2ccccc2NC(=O)c2ccc(-c3cccc(Cl)c3)o2)CC1	CCR6 antag 54.7
COc1cc(NS(=O)(=O)c2ccc(-n3cccn3)cc2)cc(OC)c1	none (no result: APJ antag, APJ agonist, CCR6 antag)
Cc1ccc(C(=O)Nc2ccccc2N2CCCC2)cc1	none
CCCn1c(CNc2ccccc2O)nc2ccccc21	CCR6 antag 62.5
CCOC(=O)c1nc(C)c(C(C)=O)s1	none
CC(=O)Nc1ccc(S(=O)(=O)N[C@@H](C)C(=O)OCC(=O)c2ccc(C)cc2)cc1	none
O=[N+]([O-])c1cccc(-c2nc(-c3ccccc3)c(-c3cccs3)[nH]2)c1	none
COc1cc(/C=C2/C(=O)NN(c3cccc(Cl)c3)C2=O)cc(OC)c1O	CCR6 antag 52
O=C1CC/C=C\C[C@@H](CC(=O)N(CCO)Cc2ccccc2)C(=O)NC[C@@H](c2ccccc2)O1	none
C/C(=N\NC(=O)C1CCCN(S(=O)(=O)c2ccccc2)C1)c1ccncc1 (stereo not drawn)	none
CCCCN1C(=O)C(=Nc2cccc3cnccc23)c2ccccc21	CCR6 antag 56.5
N#Cc1c(N2CCN(C(=O)c3ccccc3Cl)CC2)nc(-c2ccccc2)c2c1CCCC2	none
COC(=O)c1ccc([C@H]2C=C(C(=O)O)O[C@@H](OCc3ccc(CO)cc3)C2)cc1	none
NNc1nc(-c2ccccc2)cs1	CCR6 antag 59.4
Cc1ccc(-c2oc3ccccc3c(=O)c2O)cc1	CXCR6 inh 51.8
N#Cc1c(N2CCN(C(=O)c3ccccc3)CC2)nc(-c2ccccc2)c2c1CCCC2	CCR6 antag 50.5
CN(CC(=O)Nc1sccc1C(N)=O)S(=O)(=O)c1ccc(Cl)cc1	none
Cc1cc(NC(=O)CN2C(=O)NC(c3ccccc3)(c3ccc(C)c(C)c3)C2=O)no1 (stereo not drawn)	none
COc1ccc(/C(C)=N/NC(=O)CNC(=O)c2cccnc2)cc1OC	none
CCN1/C(=C/C=C/c2oc3ccc(-c4ccccc4)cc3[n+]2CC)Oc2ccc(-c3ccccc3)cc21	CCR6 antag 59.8
COc1ccccc1OC(=O)c1cc2ccccc2oc1=O	none
COc1ccc(N=Nc2cc(C)ccc2O)cc1	none
COc1ccc(OC)c2sc(N(CCCN(C)C)C(=O)CCS(=O)(=O)c3ccccc3)nc12	CCR6 antag 70, CXCR6 inh 62
CC1CCCC(C)N1C(=O)COC(=O)CNS(=O)(=O)c1ccc2ccccc2c1 (stereo not drawn)	none (no result: APJ antag, APJ agonist, CCR6 antag)
COC(=O)c1cc(C(=O)NCC2CCCCC2)cc([N+](=O)[O-])c1	none
CC1=C(C(=O)OCc2ccccc2)C(c2ccccc2)NC(=O)N1 (stereo not drawn)	none
CC(=O)NC(CC(=O)N1CCN(C(C)=O)CC1)c1ccccc1 (stereo not drawn)	none

Bioassay records as filed in PubChem.
